From ChEMBL document CHEMBL3098028, “Synthesis and in vitro and in vivo pharmacological evaluation of new 4-aminoquinoline-based compounds” (ACS Med Chem Lett, 2013)
Values after ≈ are worked out from the molar mass of the structure shown.

What was measured:
Cytochrome P450 2C9 = Cytochrome P450 2C9 (Homo sapiens, UniProt P11712); experiment: Inhibition of CYP2C9 in human liver microsomes assessed as diclofenac 4'-hydroxylation after 20 mins by LC-MS/MS analysis; format: ADME
[1] = Kinetic solubility of the compound in 0.01 M HCl at pH 2 after 2 hrs by HPLC analysis; format: physicochemical; details: read-out: Kinetic_solubility
Cytochrome P450 2E1 = Cytochrome P450 2E1 (Homo sapiens, UniProt P05181); experiment: Inhibition of CYP2E1 in human liver microsomes assessed as chlorzoxazone 6-hydroxylation after 20 mins by LC-MS/MS analysis; format: ADME
[2] = Drug metabolism in hepatocytes (unknown origin) assessed as 4-(2-((1-tert-butyl-1H-tetrazol-5-yl)(4-chlorophenyl)methylamino)ethylamino)-7-chloroquinoline 1-oxide level at 5 uM after 6 hrs by LC-MS/MS analysis; format: ADME, cell-based, Hepatocyte
Cytochrome P450 2A6 = target: T1, Cytochrome P450 2A6 (Homo sapiens, UniProt P11509); experiment: Inhibition of CYP2A6 in human liver microsomes assessed as coumarin 7-hydroxylation after 20 mins by LC-MS/MS analysis; format: ADME
T1 sequence (P11509 whole entry): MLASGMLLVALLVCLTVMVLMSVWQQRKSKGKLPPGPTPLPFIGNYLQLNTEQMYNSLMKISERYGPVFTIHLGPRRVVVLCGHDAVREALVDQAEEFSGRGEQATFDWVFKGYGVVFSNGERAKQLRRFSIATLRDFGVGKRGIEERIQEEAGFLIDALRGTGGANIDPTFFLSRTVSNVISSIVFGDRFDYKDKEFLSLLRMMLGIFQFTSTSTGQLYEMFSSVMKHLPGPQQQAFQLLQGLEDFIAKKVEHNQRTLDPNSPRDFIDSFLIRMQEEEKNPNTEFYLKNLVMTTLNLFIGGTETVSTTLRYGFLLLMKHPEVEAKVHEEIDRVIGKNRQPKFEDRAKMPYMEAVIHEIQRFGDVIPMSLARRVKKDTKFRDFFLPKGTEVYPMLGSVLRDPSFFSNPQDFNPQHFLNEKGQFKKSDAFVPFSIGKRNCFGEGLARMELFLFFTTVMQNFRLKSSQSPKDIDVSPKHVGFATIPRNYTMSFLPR

Cytochrome P450 2B6 = target: T2, Cytochrome P450 2B6 (Homo sapiens, UniProt P20813); experiment: Inhibition of CYP2B6 in human liver microsomes assessed as bupropion hydroxylation after 20 mins by LC-MS/MS analysis; format: ADME
T2 sequence (P20813 whole entry): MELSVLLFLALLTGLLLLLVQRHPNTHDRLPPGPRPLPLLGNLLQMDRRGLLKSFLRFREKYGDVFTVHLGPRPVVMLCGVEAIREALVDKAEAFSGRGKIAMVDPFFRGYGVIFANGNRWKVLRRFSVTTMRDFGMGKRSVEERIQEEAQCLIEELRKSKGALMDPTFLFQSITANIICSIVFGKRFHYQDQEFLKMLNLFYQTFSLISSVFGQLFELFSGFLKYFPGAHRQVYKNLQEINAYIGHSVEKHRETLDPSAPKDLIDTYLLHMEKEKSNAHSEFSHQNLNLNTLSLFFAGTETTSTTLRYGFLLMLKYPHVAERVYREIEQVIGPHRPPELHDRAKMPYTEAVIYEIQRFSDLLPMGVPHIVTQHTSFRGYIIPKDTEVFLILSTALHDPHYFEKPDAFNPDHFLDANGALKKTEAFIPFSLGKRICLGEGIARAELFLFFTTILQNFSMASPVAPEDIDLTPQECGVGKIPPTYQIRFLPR

Cytochrome P450 2C8 = target: T3, Cytochrome P450 2C8 (Homo sapiens, UniProt P10632); experiment: Inhibition of CYP2C8 in human liver microsomes assessed as paclitaxel 6alpha-hydroxylation after 20 mins by LC-MS/MS analysis; format: ADME
T3 sequence (P10632 whole entry): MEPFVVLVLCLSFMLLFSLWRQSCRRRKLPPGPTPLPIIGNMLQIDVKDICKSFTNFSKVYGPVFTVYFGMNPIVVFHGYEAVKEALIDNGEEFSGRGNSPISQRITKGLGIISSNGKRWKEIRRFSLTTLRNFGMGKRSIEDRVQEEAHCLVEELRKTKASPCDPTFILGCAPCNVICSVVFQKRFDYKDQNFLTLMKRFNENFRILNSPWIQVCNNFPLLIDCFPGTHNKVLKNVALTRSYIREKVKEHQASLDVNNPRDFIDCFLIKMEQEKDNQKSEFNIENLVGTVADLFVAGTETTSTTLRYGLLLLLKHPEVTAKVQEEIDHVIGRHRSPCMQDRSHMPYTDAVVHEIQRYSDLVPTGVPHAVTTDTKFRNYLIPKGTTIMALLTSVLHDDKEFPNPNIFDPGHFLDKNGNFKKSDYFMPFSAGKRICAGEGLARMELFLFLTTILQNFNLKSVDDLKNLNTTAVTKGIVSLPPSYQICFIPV

Mus musculus = experiment: AUC (0 to infinity) in C57BL/6 mouse at 20 mg/kg, po; format: ADME, organism-based, Plasma; design: time infinity, dose 20 mg/kg, route oral; details: in vivo
Procedure, shortened: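 Healthy male C57/BL6 mice received a single intravenous dose (2.5 or 5.0 mg/kg) or oral dose (20 or 40 mg/kg). Plasma concentrations were followed over time to give AUC0-∞ in min·μmol/L, alongside t1/2, CL, Vd, Vss, Cmax, Tmax and oral bioavailability. Values are means of five animals.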

[3] = Kinetic solubility of the compound in phosphate buffered saline at pH 7.4 after 2 hrs by HPLC analysis; format: physicochemical; details: read-out: Kinetic_solubility
CHO = experiment: Cytotoxicity against CHO cells; format: cell-based; details: Cricetulus griseus
Cytochrome P450 1A2 = target: T4, Cytochrome P450 1A2 (Homo sapiens, UniProt P05177); experiment: Inhibition of CYP1A2 in human liver microsomes assessed as phenacetin O-deethylation after 20 mins by LC-MS/MS analysis; format: ADME
T4 sequence (P05177 whole entry): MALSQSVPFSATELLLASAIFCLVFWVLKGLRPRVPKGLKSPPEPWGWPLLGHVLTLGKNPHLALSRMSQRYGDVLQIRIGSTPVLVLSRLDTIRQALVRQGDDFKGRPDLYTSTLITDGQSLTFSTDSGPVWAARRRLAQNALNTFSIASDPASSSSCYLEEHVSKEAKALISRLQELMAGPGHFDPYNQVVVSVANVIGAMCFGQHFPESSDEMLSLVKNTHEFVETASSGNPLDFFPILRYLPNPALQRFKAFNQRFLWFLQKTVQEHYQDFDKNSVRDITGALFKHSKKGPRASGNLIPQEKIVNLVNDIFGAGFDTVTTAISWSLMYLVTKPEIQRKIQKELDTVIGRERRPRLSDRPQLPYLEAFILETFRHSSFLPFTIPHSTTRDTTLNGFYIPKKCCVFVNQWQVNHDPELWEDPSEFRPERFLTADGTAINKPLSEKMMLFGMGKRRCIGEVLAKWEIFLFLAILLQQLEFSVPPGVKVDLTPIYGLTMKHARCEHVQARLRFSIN

[4] = Drug metabolism in hepatocytes (unknown origin) assessed as 2-(5-((4-chlorophenyl)(2-(7-chloroquinolin-4-ylamino)ethylamino)methyl)-1H-tetrazol-1-yl)-2-methylpropan-1-ol level at 5 uM after 6 hrs by LC-MS/MS analysis; format: ADME, cell-based, Hepatocyte
Liver microsome = experiment: Drug metabolism in human liver microsomes assessed as 2-(5-((4-chlorophenyl)(2-(7-chloroquinolin-4-ylamino)ethylamino)methyl)-1H-tetrazol-1-yl)-2-methylpropan-1-ol level at 5 uM after 1 hr by LC-MS/MS analysis; format: ADME

Cytochrome P450 2E1, sequence (P05181 whole entry): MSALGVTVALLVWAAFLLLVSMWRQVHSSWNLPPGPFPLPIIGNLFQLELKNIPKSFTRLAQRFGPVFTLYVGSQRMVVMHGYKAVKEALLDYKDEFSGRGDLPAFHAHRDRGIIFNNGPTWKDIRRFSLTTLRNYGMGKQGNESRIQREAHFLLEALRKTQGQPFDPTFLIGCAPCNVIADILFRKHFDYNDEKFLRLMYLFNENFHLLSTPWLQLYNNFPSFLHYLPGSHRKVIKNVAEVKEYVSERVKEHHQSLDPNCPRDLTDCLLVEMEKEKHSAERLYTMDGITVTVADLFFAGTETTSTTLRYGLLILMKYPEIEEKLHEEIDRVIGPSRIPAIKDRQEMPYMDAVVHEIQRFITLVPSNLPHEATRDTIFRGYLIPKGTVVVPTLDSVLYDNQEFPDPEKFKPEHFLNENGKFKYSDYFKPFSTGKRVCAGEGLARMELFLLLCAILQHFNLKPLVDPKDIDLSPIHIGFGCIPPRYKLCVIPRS
Cytochrome P450 2C9, sequence (P11712 whole entry): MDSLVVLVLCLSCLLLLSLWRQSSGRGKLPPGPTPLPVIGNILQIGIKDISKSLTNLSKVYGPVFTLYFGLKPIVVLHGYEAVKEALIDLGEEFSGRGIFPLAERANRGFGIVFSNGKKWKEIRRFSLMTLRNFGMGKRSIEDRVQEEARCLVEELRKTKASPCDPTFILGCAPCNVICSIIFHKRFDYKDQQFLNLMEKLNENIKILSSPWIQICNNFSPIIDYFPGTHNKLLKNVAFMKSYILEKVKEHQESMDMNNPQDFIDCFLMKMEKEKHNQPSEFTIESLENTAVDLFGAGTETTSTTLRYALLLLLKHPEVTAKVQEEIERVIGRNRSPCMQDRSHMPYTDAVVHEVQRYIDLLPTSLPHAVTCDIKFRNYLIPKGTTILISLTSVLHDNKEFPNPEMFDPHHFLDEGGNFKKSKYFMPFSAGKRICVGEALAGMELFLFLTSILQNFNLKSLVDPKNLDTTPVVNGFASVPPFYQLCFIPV

CC(C)(C)n1nnnc1C(NCCNc1ccnc2cc(Cl)ccc12)c1ccc(Cl)cc1 (stereo not drawn)
IC50 (Cytochrome P450 2C9): 8.91 µM | solubility kinetic at 2 h [1]: > 200 µM | IC50 (Cytochrome P450 2E1): > 20 µM | Drug metabolism [2]: Active | IC50 (Cytochrome P450 2A6): > 20 µM | IC50 (Cytochrome P450 2B6): > 20 µM | IC50 (Cytochrome P450 2C8): 12.7 µM | AUC (Mus musculus): 222 µmol·min/L | solubility kinetic at 2 h [3]: 6.88 µM (≈ 3.24 µg/mL) | IC50 (CHO): 97.8 µM | IC50 (Cytochrome P450 1A2): > 20 µM | Drug metabolism [4]: Active | Drug metabolism (Liver microsome): Active
